Most compounds without a hit are left out; they make up all but 4.3% or so of the library.
RBBP9 inhibitor: blocks human serine hydrolase RBBP9 | O75884 | recombinant RBBP9, FP-Rh probe fluorescence polarization | inhibition, % at 7.94 µM | hit rate 0.2% among 220,000;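 active means inhibition above the campaign mean of all tested compounds plus 3 SD, cut at about 14% in these data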;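 further: plate controls were DMSO wells with RBBP9 for no effect and wells lacking RBBP9 protein for full effect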
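system = RBBP9 protein | input = RBBP9 at 2.5 µM in dispensed solution, before mixing | measured by = fluorescence polarization (mP), excitation 525 nm, emission 598 nm | incubation = enzyme-compound preincubation 30 min, then probe labeling 45 min, 25 °C | buffer or medium = Tris-NaCl-Pluronic buffer, pH 8.0 | compound = single dose 7.94 µM | also added = FP-Rh probe, 375 nM dispensing solution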
UBC13 polyUb: human UBC13 polyubiquitination inhibition; UBC13 polyubiquitin chain formation, TR-FRET; inhibition, % at 20 µM; hit rate 0.47% among 330,000; AID 485273; in the data active means inhibition above about 45%, passing the limit was not always enough; inconclusive means no clear call, values can overlap the other calls
UBC9 SUMO inh: blocks human SUMOylation mediated by UBC9; HTRF SUMOylation assay, SAE1/SAE2 + UBC9, in vitro; inhibition, % at 35 µM; hit rate 0.36% among 290,000; AID 2006; in the data active means inhibition above about 50%, passing the limit was not always enough; inconclusive means no clear call, values can overlap the other calls
PREPL inh: human PREPL enzyme inhibition; Q4J6C6; recombinant PREPL, fluorescence polarization activity-based probe; inhibition, % at 5.96 µM; hit rate 0.68% among 320,000; AID 2751; in the data active means inhibition above about 43%;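 further: 0% = enzyme with DMSO and 100% = wells lacking enzyme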
Rin1 Abl inh: blocks binding of human Rin1 to Abl; TR-FRET Rin1/Abl binding, biochemical; inhibition, % at 7.35 µM; hit rate 0.4% among 360,000; P00519+Q13671; in the data active means inhibition above about 5%, passing the limit was not always enough
Target sequence (P00519 whole entry, looked up): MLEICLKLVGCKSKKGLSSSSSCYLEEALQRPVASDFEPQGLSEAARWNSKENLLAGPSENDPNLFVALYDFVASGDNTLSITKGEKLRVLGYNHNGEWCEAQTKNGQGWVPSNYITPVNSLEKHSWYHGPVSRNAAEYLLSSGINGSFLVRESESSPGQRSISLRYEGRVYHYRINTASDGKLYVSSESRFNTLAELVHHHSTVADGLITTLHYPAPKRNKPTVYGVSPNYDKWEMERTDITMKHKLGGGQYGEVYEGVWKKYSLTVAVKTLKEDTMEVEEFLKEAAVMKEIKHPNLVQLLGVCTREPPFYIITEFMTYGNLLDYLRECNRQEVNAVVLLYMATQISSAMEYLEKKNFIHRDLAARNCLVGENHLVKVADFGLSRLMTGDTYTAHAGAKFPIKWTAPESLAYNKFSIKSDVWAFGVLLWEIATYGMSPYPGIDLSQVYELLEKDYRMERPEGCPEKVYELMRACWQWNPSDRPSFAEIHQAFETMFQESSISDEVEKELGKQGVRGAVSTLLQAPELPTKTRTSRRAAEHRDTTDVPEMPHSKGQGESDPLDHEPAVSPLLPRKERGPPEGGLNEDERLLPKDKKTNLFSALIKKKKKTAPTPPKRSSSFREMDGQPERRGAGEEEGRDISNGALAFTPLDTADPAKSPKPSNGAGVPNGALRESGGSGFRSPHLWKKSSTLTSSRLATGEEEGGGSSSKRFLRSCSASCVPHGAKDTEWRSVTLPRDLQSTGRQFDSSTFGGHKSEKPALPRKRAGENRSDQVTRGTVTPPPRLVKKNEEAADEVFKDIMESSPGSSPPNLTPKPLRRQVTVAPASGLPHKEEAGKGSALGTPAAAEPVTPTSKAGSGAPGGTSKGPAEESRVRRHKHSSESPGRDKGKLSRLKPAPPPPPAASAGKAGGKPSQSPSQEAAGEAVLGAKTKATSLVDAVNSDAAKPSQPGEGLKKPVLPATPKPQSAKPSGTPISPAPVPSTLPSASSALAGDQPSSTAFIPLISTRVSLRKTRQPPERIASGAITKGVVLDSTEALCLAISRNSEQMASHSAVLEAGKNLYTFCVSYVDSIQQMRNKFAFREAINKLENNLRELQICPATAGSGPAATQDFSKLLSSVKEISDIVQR
Target sequence (Q13671 whole entry, looked up): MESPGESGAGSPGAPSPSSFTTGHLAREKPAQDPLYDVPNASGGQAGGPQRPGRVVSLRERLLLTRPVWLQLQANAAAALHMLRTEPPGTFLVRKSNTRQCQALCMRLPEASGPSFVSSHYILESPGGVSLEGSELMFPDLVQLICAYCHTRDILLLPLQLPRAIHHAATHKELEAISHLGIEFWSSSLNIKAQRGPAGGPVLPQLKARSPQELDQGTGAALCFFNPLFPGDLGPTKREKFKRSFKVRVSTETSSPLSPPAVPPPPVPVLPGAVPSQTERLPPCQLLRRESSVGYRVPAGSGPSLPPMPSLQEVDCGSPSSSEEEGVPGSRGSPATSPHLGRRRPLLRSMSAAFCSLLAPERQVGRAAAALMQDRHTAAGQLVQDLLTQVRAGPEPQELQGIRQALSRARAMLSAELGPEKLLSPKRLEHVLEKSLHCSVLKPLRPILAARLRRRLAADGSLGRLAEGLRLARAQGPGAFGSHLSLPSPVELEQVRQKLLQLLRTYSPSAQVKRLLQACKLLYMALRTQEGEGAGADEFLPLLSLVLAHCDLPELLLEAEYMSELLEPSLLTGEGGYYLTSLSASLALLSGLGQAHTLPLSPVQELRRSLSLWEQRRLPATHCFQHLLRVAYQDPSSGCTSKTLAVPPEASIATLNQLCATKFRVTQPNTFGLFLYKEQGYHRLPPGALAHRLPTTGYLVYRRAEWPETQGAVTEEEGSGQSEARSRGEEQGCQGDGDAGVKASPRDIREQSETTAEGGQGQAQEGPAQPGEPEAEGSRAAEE
ALR H2O2 inh: inhibitors of human sulfhydryl oxidase ALR; hit rate 3.8% among 290,000; purified ALR, DTT oxidation, H2O2 HRP-luminol luminescence; inhibition, % (test concentration not listed); P55789;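 active means mean replicate inhibition above about 79%, with every replicate also reaching it, limit read from the data; inconclusive means only one of the two criteria met; inactive means mean below limit and not every replicate reaching it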
* marks the source's active call; other numbers are inactive results.

How did c1csc(CSc2nc3ccccc3s2)c1 do in these assays?
RBBP9 inhibitor: 6; UBC13 polyUb: -6; UBC9 SUMO inh: 17; PREPL inh: -4; Rin1 Abl inh: 2; ALR H2O2 inh: 94*

What do the screens show for `C/C(=N\NC(=O)c1cc(C)oc1C)c1ccc(N2CCOCC2)cc1`?
RBBP9 inhibitor: -3; UBC13 polyUb: -4; UBC9 SUMO inh: 6; PREPL inh: -4; Rin1 Abl inh: 3; ALR H2O2 inh: 83*

What do the screens show for `C=CCOc1ccc(/C=C/C(=O)OCC(=O)NCC(=O)Nc2c(C)cc(C)cc2C)cc1`?
UBC13 polyUb: -5; PREPL inh: 5; Rin1 Abl inh: 1; ALR H2O2 inh: -1

How did O=C(Nc1ccccc1N1CCCCC1)c1ccco1 do in these assays?
RBBP9 inhibitor: -3; UBC13 polyUb: 0; UBC9 SUMO inh: 10; PREPL inh: 9; Rin1 Abl inh: 2; ALR H2O2 inh: 97*

What do the screens show for `COc1ccc(NC2CCCN(C(=O)c3ccc4[nH]c(C)c(C)c4c3)C2)cc1OC` (centres undefined)?
UBC13 polyUb: -5; UBC9 SUMO inh: -8; PREPL inh: 22; Rin1 Abl inh: -1; ALR H2O2 inh: 99*

Results for O=C(O)c1cc(=O)[nH]c2ccc(S(=O)(=O)Nc3ccc(F)cc3)cc12 ?
UBC13 polyUb: -5; UBC9 SUMO inh: -2; PREPL inh: 3; Rin1 Abl inh: 3; ALR H2O2 inh: -1

How did Cc1nc2ccc(NC(=O)N(C(C)C)C(C)C)cc2s1 do in these assays?
RBBP9 inhibitor: -2; UBC13 polyUb: -5; UBC9 SUMO inh: 7; PREPL inh: 4; Rin1 Abl inh: -4; ALR H2O2 inh: -15

What do the screens show for `CCC(=O)c1cc2c(C)cc(=O)oc2c(C)c1OC(C)=O`?
RBBP9 inhibitor: 5; UBC13 polyUb: 35; UBC9 SUMO inh: 25; PREPL inh: -5; Rin1 Abl inh: -1; ALR H2O2 inh: 0

What do the screens show for `CCOC(=O)N1CCN(C(=O)c2cccn3c(=O)c4cc(Cl)ccc4nc23)CC1`?
RBBP9 inhibitor: -4; UBC13 polyUb: 8; UBC9 SUMO inh: 58*; PREPL inh: 4; Rin1 Abl inh: -4; ALR H2O2 inh: -1

Results for O=C(O)CCNc1cc(N2CCN(C(=O)c3ccco3)CC2)c2noc3c2c1C(=O)c1ccccc1-3 ?
UBC13 polyUb: -140; UBC9 SUMO inh: -19; PREPL inh: 38; Rin1 Abl inh: -13; ALR H2O2 inh: 57

How did CCCCCC(=O)NNC(=S)NC(=O)c1ccc([N+](=O)[O-])cc1 do in these assays?
RBBP9 inhibitor: -8; UBC13 polyUb: -10; UBC9 SUMO inh: -12; PREPL inh: 4; Rin1 Abl inh: -2; ALR H2O2 inh: 88*

How did N#Cc1c(NC(=O)c2ccccc2Cl)n(Cc2ccccc2)c2nc3ccccc3nc12 do in these assays?
RBBP9 inhibitor: -3; UBC9 SUMO inh: 100*; PREPL inh: 12; Rin1 Abl inh: 8; ALR H2O2 inh: 9

What do the screens show for `Oc1ccc(/C=N/Nc2ccc(C(F)(F)F)cn2)cc1`?
RBBP9 inhibitor: -7; UBC13 polyUb: 11; UBC9 SUMO inh: -9; PREPL inh: 9; Rin1 Abl inh: -4; ALR H2O2 inh: 97*

What do the screens show for `COc1cc(/C=C2\C(=N)N3N=C(S(=O)(=O)CC(C)C)SC3=NC2=O)ccc1OC(=O)c1ccco1`?
UBC13 polyUb: -4; UBC9 SUMO inh: 2; PREPL inh: 49*; ALR H2O2 inh: 57

How did CN1CC(=O)N(CC(=O)Nc2ccc(SC(F)F)cc2)C1=O do in these assays?
RBBP9 inhibitor: -3; UBC13 polyUb: 19; UBC9 SUMO inh: -6; PREPL inh: -30; Rin1 Abl inh: 2; ALR H2O2 inh: 98*

How did OCC[C@H]1C[C@@H](O)[C@H](O)[C@]2(OCCc3ccccc32)O1 do in these assays?
UBC13 polyUb: 0; PREPL inh: 6; Rin1 Abl inh: 1

What do the screens show for `CC1=NN(c2ccc(S(=O)(=O)O)cc2Cl)C(=O)C1`?
RBBP9 inhibitor: 3; UBC13 polyUb: -12; UBC9 SUMO inh: 83*; PREPL inh: -2; Rin1 Abl inh: 1

Results for C=CCn1c(SCC(=O)Nc2cccc3ccccc23)nc(O)c(CC)c1=O ?
RBBP9 inhibitor: 11; UBC13 polyUb: -3; UBC9 SUMO inh: -2; PREPL inh: 2; Rin1 Abl inh: 0; ALR H2O2 inh: 98*

How did CN(C)c1cccc(C(=O)NNC(=O)NC2CCCCC2)c1 do in these assays?
RBBP9 inhibitor: 0; UBC13 polyUb: 10; UBC9 SUMO inh: 8; PREPL inh: 6; Rin1 Abl inh: 2; ALR H2O2 inh: 13

How did COc1cc(/C=C2\C(=N)N3N=C(S(C)(=O)=O)SC3=NC2=O)ccc1OS(=O)(=O)c1ccccc1 do in these assays?
UBC13 polyUb: -19; UBC9 SUMO inh: 19; PREPL inh: -1; ALR H2O2 inh: 91*

How did O=C(N/N=C/c1ccccc1)C(O)c1ccccc1 (centres undefined) do in these assays?
UBC13 polyUb: 2; UBC9 SUMO inh: 12; PREPL inh: -11; Rin1 Abl inh: 1; ALR H2O2 inh: -10

Results for CS(=O)(=O)N1CCc2cc(-c3csc(NCC4CCCO4)n3)ccc21 (centres undefined) ?
RBBP9 inhibitor: -4; UBC13 polyUb: -5; PREPL inh: 2; Rin1 Abl inh: 0; ALR H2O2 inh: 3

How did O=C(CSc1nnc(NC(=O)c2ccccc2F)s1)NC1CC1 do in these assays?
UBC13 polyUb: 2; UBC9 SUMO inh: -9; PREPL inh: -2; Rin1 Abl inh: 1; ALR H2O2 inh: 2

How did Cc1cc(NC(=O)c2cc(-c3ccc(C)s3)nc3ccccc23)no1 do in these assays?
RBBP9 inhibitor: -4; UBC13 polyUb: 40; UBC9 SUMO inh: 7; PREPL inh: 0; Rin1 Abl inh: 1

Results for C[C@@H]1O[C@@H](OC2C(O)C(OCCc3ccc(O)c(O)c3)OC(CO)C2OC(=O)/C=C/c2ccc(O)c(O)c2)[C@H](O)[C@H](O)[C@H]1O (some centres undefined) ?
UBC13 polyUb: 1; PREPL inh: 5; ALR H2O2 inh: 99*

What do the screens show for `Cc1ccc(NC(=O)COC(=O)CN2CSCC2=O)cc1C`?
RBBP9 inhibitor: -3; UBC13 polyUb: 9; UBC9 SUMO inh: 3; PREPL inh: 10; Rin1 Abl inh: 1; ALR H2O2 inh: 98*

Results for C[C@@H]1O[C@@H](OCCC(=O)O)[C@H](O)C[C@H]1O ?
UBC13 polyUb: 2; PREPL inh: 22; Rin1 Abl inh: 1; ALR H2O2 inh: -2

Results for Cc1csc(NC(=O)Cc2coc3cc(C)c(C(C)C)cc23)n1 ?
RBBP9 inhibitor: 7; UBC13 polyUb: 13; UBC9 SUMO inh: 8; PREPL inh: -5; Rin1 Abl inh: 1; ALR H2O2 inh: 89*

Results for COc1ccccc1NC(=O)c1c[nH]c2ccccc12 ?
UBC13 polyUb: 3; UBC9 SUMO inh: -14; PREPL inh: 1; Rin1 Abl inh: 3; ALR H2O2 inh: -9

What do the screens show for `COc1ccc(N2CCN(c3ncccn3)CC2)cc1`?
RBBP9 inhibitor: -3; UBC13 polyUb: -8; UBC9 SUMO inh: 1; PREPL inh: 9; Rin1 Abl inh: -1; ALR H2O2 inh: 99*

Bioassay records deposited in PubChem BioAssay by several laboratories.
